Bioassay records deposited in PubChem by several laboratories.
Only some compounds are listed: those with a hit (about 5.2% of all), similar ones and a draw of the others.
EBNA-1 inhibitor: blocks EBNA-1 binding to DNA. 300,000 compounds, 0.34% hits. inhibition, % at 14.8 µM. EBNA-1 DNA binding, fluorescence polarization; in the data active = inhibition above about 28%
NS3 helicase inh: blocks Hepatitis C virus NS3 helicase unwinding; inhibition, % at 10.9 µM; 290,000 compounds, 0.56% hits; AID 1800; NS3 helicase DNA unwinding, Cy5 molecular beacon fluorescence;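 active = inhibition above the mean of all tested compounds plus 3 SD, set per campaign, cut at about 35% in these data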
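Material: hepatitis C virus NS3 helicase domain fragment enzyme; measured by: Cy5 fluorescence, 0 and 60 min reads; control set: DMSO and thioflavine S; incubation: 60 min unwinding reaction at 25 °C after ATP addition; read-out basis: % inhibition from 60/0 min fluorescence ratio, DMSO 0%, thioflavine S 100%; repeats: singlicate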
ALR H2O2 inh: inhibitors of human sulfhydryl oxidase ALR; inhibition, % (concentration not given with the values); purified ALR, DTT oxidation, H2O2 HRP-luminol luminescence; AID 485317; 290,000 compounds, 3.8% hits;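 active = mean replicate inhibition above about 79%, with every replicate also reaching it, limit read from the data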
Target sequence (P55789 whole entry, looked up): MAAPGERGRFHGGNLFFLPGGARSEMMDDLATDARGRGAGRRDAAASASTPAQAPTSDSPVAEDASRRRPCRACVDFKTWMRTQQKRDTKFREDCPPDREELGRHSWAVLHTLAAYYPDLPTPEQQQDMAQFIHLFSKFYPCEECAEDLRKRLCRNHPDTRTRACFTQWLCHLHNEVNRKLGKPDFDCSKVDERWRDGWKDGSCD
PfM18AAP inh: PfM18AAP enzyme inhibition; AID 1822; inhibition, % at 7.35 µM; 290,000 compounds, 1.2% hits; recombinant PfM18AAP, H-Glu-NHMec fluorogenic cleavage;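 active = inhibition above the campaign mean inhibition over all tested compounds plus 3 SD, cut at about 28% in these data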
ZTA DNA inh: ZTA (EBV) inhibition in EBNA-1 counter-screen; inhibition, % at 11 µM; P03206; ZTA-DNA binding, fluorescence polarization; 320,000 compounds, 0.15% hits; in the data active = inhibition above about 33%
Target sequence (P03206 whole entry, looked up): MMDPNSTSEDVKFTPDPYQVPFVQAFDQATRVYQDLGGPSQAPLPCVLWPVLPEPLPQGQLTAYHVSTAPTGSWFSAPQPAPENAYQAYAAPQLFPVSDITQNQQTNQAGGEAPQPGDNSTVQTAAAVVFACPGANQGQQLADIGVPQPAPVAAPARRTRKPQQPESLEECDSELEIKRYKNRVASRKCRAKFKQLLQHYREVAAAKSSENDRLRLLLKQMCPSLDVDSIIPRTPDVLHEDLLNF
HCV core dimer: HCV core protein dimerization inhibition; inhibition, % at 5 µM; TR-FRET GST/Flag-core106 dimerization, 1536-well; 300,000 compounds, 0.33% hits;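 active = inhibition above the mean of all tested compounds plus 3 SD, set per screening campaign, cut at about 45% in these data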
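Assay system – GST-tagged and Flag-tagged HCV core protein residues 1-106 · Quantity – core106 proteins, GST 13.5 nM and Flag 17 nM · Benchmarks – unlabelled core106 and no-GST-core106 wells · Read-out basis – percent inhibition of core106 dimerization signal · Detection – time-resolved FRET, ex 340 nm, em 617 and 671 nm · Schedule – 4 h at 22.5 °C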
A number is an active result; – = inactive; · = no result given.

SMILES	EBNA-1 inhibitor	NS3 helicase inh	ALR H2O2 inh	PfM18AAP inh	ZTA DNA inh	HCV core dimer
CCOc1cc(/C=N/Nc2nc(Nc3ccccc3)nc(N3CCCCC3)n2)ccc1OCC(=O)O	–	–	97	–	–	–
CCCS(=O)(=O)N1CCC(C(=O)NCCc2ccccc2)CC1	–	–	–	–	–	–
COc1ccc(C(=O)c2ccc(Cl)c([N+](=O)[O-])c2)cc1	–	–	97	–	–	–
COc1ccc(-c2[nH]c(-c3ccc(C)cc3)nc2SCC(=O)NCc2ccco2)cc1OC	–	–	–	–	–	–
CNc1nc(-c2c[nH]c3ccccc23)cs1	–	–	·	–	–	–
CC(C)c1ccc(NC2CCCN(C(=O)c3ccsc3)C2)cc1 (centres undefined)	–	–	98	–	–	–
COc1ccc(NC2CCCN(C(=O)c3csc(C(C)C)n3)C2)cc1OC (centres undefined)	–	–	99	–	–	–
Cc1ccc2oc(C(=O)Nc3ccc(S(=O)(=O)Nc4onc(C)c4C)cc3)c(C)c2c1	–	–	98	–	–	–
Cc1ccc(S(=O)(=O)NCC(=O)OCC(=O)NCc2ccco2)cc1	·	·	–	·	·	·
O=C(O)c1ccc(-c2nc(-c3ccccc3)c(-c3ccccc3)[nH]2)cc1	–	–	98	–	–	–
O=Cc1c(NCCN2CCCC2)c2ccccc2[nH]c1=O	–	–	–	–	–	–
O=C(COC(=O)[C@@H]1CC(O)CN1S(=O)(=O)c1ccc(Cl)cc1)NC(=O)NCc1ccccc1 (some centres undefined)	–	·	–	·	–	–
Cc1ccc(SC(CC(=O)c2ccc(C)cc2)C(=O)O)cc1 (centres undefined)	–	–	99	–	–	–
CCc1nc(Nc2ccc(N3CCN(C(C)=O)CC3)cc2)c2oc3ccccc3c2n1	–	–	96.5	–	–	–
Cc1ccc(NC2CCCN(C(=O)c3cccnc3)C2)cc1C (centres undefined)	–	–	92.5	–	–	–
CN(C)c1ccc(N=Nc2cccc3ccoc23)cc1	–	–	85.8	–	–	–
CC(=O)Nc1ccc(S(=O)(=O)N(C)Cc2cnn(C)c2)cc1	–	–	–	–	–	–
CC(C)CNC(=O)C1c2ccccc2Oc2ccccc21	–	–	·	–	–	–
CCc1nn2cc(C(=O)c3cc(Cl)ccc3O)cnc2c1-c1ccc(F)cc1	–	–	·	–	–	–
CC(=O)Oc1ccc(C(=O)NC(C)CCc2ccccc2)cc1 (centres undefined)	–	–	–	–	–	–
O=C(NC(=S)Nc1ccccc1O)c1cccnc1	–	–	–	–	–	–
Cc1cnc(C(=O)OCC(=O)Nc2ccc(Br)c(C)c2)cn1	·	·	–	·	–	·
S=c1[nH]nc(C2CCCCC2)n1/N=C/C(Cl)=C\c1ccccc1	–	–	–	–	–	–
O=C1CC(c2cc([N+](=O)[O-])ccc2Cl)c2c(ccc3ccccc23)N1 (centres undefined)	–	–	·	–	–	–
Cc1ccc(C2(C)NC(=O)N(CC(=O)NC(=O)NC(C)C)C2=O)cc1 (centres undefined)	–	–	–	–	–	–
SMILES	EBNA-1 inhibitor	NS3 helicase inh	ALR H2O2 inh	PfM18AAP inh	ZTA DNA inh	HCV core dimer
CNC(=S)N(CCc1c(C)[nH]c2ccc(F)cc12)Cc1cccnc1	–	–	97	–	–	–
CCOc1ccccc1N(C)C(=O)c1nn(-c2ccc(OC)cc2OC)c(=O)c2ccccc12	–	–	–	–	–	–
COc1cc(NS(=O)(=O)c2ccc(NC(=O)NC3CCCCC3)cc2)nc(OC)n1	–	–	98	–	–	–
CCCSc1nnc(NC(=O)CSc2nc3[nH]c(=O)cc(O)c3s2)s1	·	·	–	·	–	·
Cc1ccc(S(=O)(=O)Nc2ncccn2)cc1	–	–	·	–	–	–
COc1ccc(C)cc1NC(=O)CCCN1C(=O)CN(C)C1=O	·	·	·	·	–	·
c1ccc2c(c1)Nc1ccncc1S2	–	–	96.3	–	–	–
O=C(CC(Sc1ccc(Br)cc1)C(=O)O)c1ccc(Br)cc1 (centres undefined)	–	–	·	–	–	–
CCCOc1ccccc1N1C(=O)CC(N(O)c2ccccc2)C1=O (centres undefined)	–	–	97	–	–	–
CCc1cc(-c2n[nH]c(=S)n2-c2cccc(C)c2)cs1	–	–	85	–	–	–
CC(C)[C@H](NC(=O)N1CC(=O)Nc2ccccc21)C(=O)Nc1nccs1	–	–	91	–	–	–
Cc1cc(-c2ccc(N=Nc3c(S(=O)(=O)O)cc4cc(S(=O)(=O)O)cc(N)c4c3O)c(C)c2)ccc1N=Nc1c(S(=O)(=O)O)cc2cc(S(=O)(=O)O)cc(N)c2c1O	69	·	·	·	181	–
O=C(N/N=C/c1cccc(O)c1)c1ccccc1O	–	–	–	–	–	–
c1ccc(-c2nc3ccccn3c2NCc2ccc3c(c2)OCO3)cc1	–	–	81	–	–	–
CC(C)(O)C#Cc1ccc(C(=O)NC2CCCCC2)s1	–	–	96.6	–	–	–
O=[N+]([O-])CC(=Nc1ccc(Cl)cc1)N/N=C\c1oc(O)c2ccccc12	–	–	–	–	–	60.6
Cc1nc(Nc2cccc(O)c2)c2c3c(sc2n1)CCC3	–	–	–	–	–	–
Cn1ccnc1SCC(=O)c1cc2ccccc2o1	–	–	–	–	–	–
CC(C)c1ccc(NC2CCCN(C(=O)c3n[nH]c4c3CCC4)C2)cc1 (centres undefined)	–	–	99	–	–	–
Cc1cccc(NC(=O)CCc2nnc3ccc(NCc4ccco4)nn23)n1	–	–	–	–	–	–
Cc1cc(C)cc(NC(=O)CN2CCC(C(=O)c3ccccc3)CC2)c1	–	–	·	–	–	–
OCCNCC(O)CN1c2ccccc2Sc2ccccc21 (centres undefined)	·	–	99.2	–	·	·
COc1ccc(OC)c(C(c2nnnn2C2CCCC2)N2CCN(c3ccccc3)CC2)c1 (centres undefined)	–	–	–	–	–	–
COc1ccc(NC(=O)CSc2c3c(nc4ccccc24)CCCC3)c(OC)c1	–	–	100	–	–	–
CC(C)(C)CC(=O)Nc1ccc(Nc2ccccc2)cc1	–	–	99	–	–	–
SMILES	EBNA-1 inhibitor	NS3 helicase inh	ALR H2O2 inh	PfM18AAP inh	ZTA DNA inh	HCV core dimer
O=C(CSCc1ccc(Cl)cc1)Nc1ccccc1O	–	–	–	–	–	–
CC(C)(C)C(CO)NC(=O)c1ccc[nH]1 (centres undefined)	·	·	–	·	–	·
CSc1cccc(NC(=O)CN2C(=O)c3ccccc3S2(=O)=O)c1	–	–	95	–	–	–
CC(=O)N1CCN(c2ccc(NCc3ccc(-c4ccc(Br)cc4)o3)cc2)CC1	·	·	–	·	·	·
Fc1ccc(/C=N/Nc2nn[nH]n2)cc1	–	–	–	–	–	–
COc1ccc(CCNC(=O)C(=O)NCC2OCCN2C(=O)c2ccc(Cl)cc2)cc1OC (centres undefined)	–	–	–	–	–	–
